Test results reported in ChEMBL document CHEMBL3865795, “Design, synthesis and biological evaluation of N-((1-benzyl-1H-1,2,3-triazol-4-yl)methyl)-1,3-diphenyl-1H-pyrazole-4-carboxamides as CDK1/Cdc2 inhibitors” (2016).
Activity calls are given as the source filed them. The calls are words filed in the database; no cut-off is given here.

Key:
[1] = Antiproliferative activity against human MCF7 cells after 48 hrs by SRB assay; type: functional; conditions: MCF7, 48 h
Outline: (§1)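 SRB assay in ATCC-sourced cells grown in DMEM with 10% FBS and penicillin/streptomycin at 37 °C, 5% CO2. Cells were plated at densities set by doubling time and incubated 24 h before dosing. Compounds (DMSO 10 mM stock diluted in medium) were tested at 0.01, 0.1, 1, 10 and 100 µM with 48 h continuous exposure. Cells were fixed in cold 10% TCA and stained with 0.057% SRB; OD was read at 510 nm. GI50 was derived from time-zero, control and test absorbances and reported as the mean of three independent experiments.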

[2] = Antiproliferative activity against human MIAPaCa2 cells after 48 hrs by SRB assay; type: functional; conditions: MIA PaCa-2, 48 h; outline: as §1
[3] = Antiproliferative activity against human HeLa cells after 48 hrs by SRB assay; type: functional; outline: as §1
MCF7 [4] = experiment: Induction of apoptosis in human MCF7 cells assessed as reduction in mitochondrial membrane potential at 50 to 100 nM after 48 hrs by rhodamine 123-staining based fluorescence microscopic analysis; type: functional, cell-based
Outline: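 MCF-7 cells were plated at 1×10^5 cells/mL and allowed to adhere overnight, then treated at 50 or 100 nM. After PBS washes they were loaded with rhodamine 123 (5 µg/ml) for 30 min in the dark at 37 °C. Loss of green fluorescence was assessed by fluorescence microscopy.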

MCF7 [5] = experiment: Induction of apoptosis in human MCF7 cells assessed as intracellular ROS generation at 100 nM after 48 hrs by carboxy-DCFDA staining based fluorescence microscopic analysis; type: functional, cell-based
Outline: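 MCF-7 cells were plated at 1×10^5 cells/mL, adhered overnight and treated at 50 or 100 nM. Methods and legend state 24 h treatment; the results text states 48 h. Cells were PBS-washed, fixed in 4% paraformaldehyde and exposed to carboxy-DCFDA for 30 min in the dark at room temperature. DCF fluorescence was assessed by fluorescence microscopy.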

MCF7 [6] = experiment: Induction of apoptosis in human MCF7 cells assessed as necrotic cells at 100 nM after 48 hrs by Annexin V FITC/propidium iodide-based FACS analysis (reference value: 0.4 %); type: functional
[7] = Cell cycle arrest in human MCF7 cells assessed as reduction in DNA content at G0/G1 phase at 50 to 100 nM after 48 hrs by propidium iodide-staining based FACS analysis; type: functional
Outline: (§2)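 MCF-7 cells were incubated 48 h with compound at 50 or 100 nM; nocodazole 100 nM was the reference. Untreated and treated cells were harvested, washed in PBS, fixed in ice-cold 70% ethanol, stained with propidium iodide and analysed by flow cytometry for cell-cycle phase distribution.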

MCF7 [8] = experiment: Induction of apoptosis in human MCF7 cells assessed as late apoptotic cells at 50 nM after 48 hrs by Annexin V FITC/propidium iodide-based FACS analysis (reference value: 4.2 %); type: functional
MCF7 [9] = experiment: Induction of apoptosis in human MCF7 cells assessed as viable cells at 100 nM after 48 hrs by Annexin V FITC/propidium iodide-based FACS analysis (reference value: 93.1 %); type: functional; conditions: MCF7, 48 h, read-out: Activity
MCF7 [10] = experiment: Induction of apoptosis in human MCF7 cells assessed as viable cells at 50 nM after 48 hrs by Annexin V FITC/propidium iodide-based FACS analysis (reference value: 93.1 %); type: functional; conditions: MCF7, 48 h, read-out: Activity
MCF7 [11] = experiment: Induction of apoptosis in human MCF7 cells after 48 hrs by Annexin V FITC/propidium iodide-based FACS analysis; type: functional, cell-based
MCF7 [12] = experiment: Induction of apoptosis in human MCF7 cells assessed as early apoptotic cells at 50 nM after 48 hrs by Annexin V FITC/propidium iodide-based FACS analysis (reference value: 2.4 %); type: functional
[13] = Downregulation of CDK1 in human MCF7 cells at 50 to 100 nM after 48 hrs by Western blot analysis; type: functional, cell-based
Outline: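 MCF-7 cells were treated 48 h at 50 or 100 nM and lysed in RIPA buffer. Lysate (50 µg per lane) was resolved on 10% SDS-PAGE and transferred to PVDF. Membranes were BSA-blocked, probed with primary antibody for 24 h and detected by chemiluminescence, with β-actin as loading control.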

[14] = Cell cycle arrest in human MCF7 cells assessed as accumulation at G2/M phase after 48 hrs by propidium iodide-staining based FACS analysis; type: functional; outline: as §2
MCF7 [15] = experiment: Induction of apoptosis in human MCF7 cells assessed as early apoptotic cells at 100 nM after 48 hrs by Annexin V FITC/propidium iodide-based FACS analysis (reference value: 2.4 %); type: functional
MCF7 [16] = experiment: Induction of apoptosis in human MCF7 cells assessed as chromatin condensation at 50 to 100 nM after 48 hrs by Hoechst 33242-staining based fluorescence microscopic analysis; type: functional, cell-based
Outline: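 MCF-7 cells were seeded at 1×10^5 cells/mL, exposed to compound at 50 or 100 nM, with DMSO vehicle as control. They were fixed in 4% paraformaldehyde for 10 min at 4 °C and stained with Hoechst 33242 (2 µg/mL) for 10 min at room temperature. Nuclear morphology was imaged by fluorescence microscopy in random fields.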

MCF7 [17] = experiment: Induction of apoptosis in human MCF7 cells assessed as necrotic cells at 50 nM after 48 hrs by Annexin V FITC/propidium iodide-based FACS analysis (reference value: 0.4 %); type: functional
MCF7 [18] = experiment: Induction of apoptosis in human MCF7 cells assessed as late apoptotic cells at 100 nM after 48 hrs by Annexin V FITC/propidium iodide-based FACS analysis (reference value: 4.2 %); type: functional

| Structure (SMILES) | GI50 [1] [µM] | GI50 [2] [µM] | GI50 [3] [µM] | further results |
| --- | --- | --- | --- | --- |
| COc1ccc(-c2nn(-c3ccccc3)cc2C(=O)NCc2cn(Cc3cc(OC)c(OC)c(OC)c3)nn2)cc1 | 7.6 | 31.6 | 1.7 |  |
| O=C(NCc1cn(Cc2ccc(C(F)(F)F)cc2)nn1)c1cn(-c2ccccc2)nc1-c1ccccc1 | 0.84 | 17.7 | 1.6 |  |
| COc1ccc(Cn2cc(CNC(=O)c3cn(-c4ccccc4)nc3-c3ccc(OC)cc3)nn2)cc1 | 22.9 | 2.5 | 0.45 |  |
| COc1ccc(Cn2cc(CNC(=O)c3cn(-c4ccccc4)nc3-c3ccc(F)cc3)nn2)cc1OC | > 100 | > 100 | 0.2 |  |
| COc1ccc(-c2nn(-c3ccccc3)cc2C(=O)NCc2cn(Cc3ccc(Cl)cc3)nn2)cc1 | 2.9 | 26.3 | 6.4 |  |
| O=C(NCc1cn(Cc2ccc(Cl)cc2)nn1)c1cn(-c2ccccc2)nc1-c1ccccc1 | > 100 | 8.7 | 0.6 |  |
| O=C(NCc1cn(Cc2ccc(Cl)cc2)nn1)c1cn(-c2ccccc2)nc1-c1ccc(Cl)cc1 | 28.8 | 0.41 | 0.47 |  |
| COc1ccc(-c2nn(-c3ccccc3)cc2C(=O)NCc2cn(Cc3ccc(F)cc3)nn2)cc1 | 0.46 | 24.1 | 0.5 |  |
| COc1cc(Cn2cc(CNC(=O)c3cn(-c4ccccc4)nc3-c3ccc(Cl)cc3)nn2)cc(OC)c1 | 0.15 | 0.34 | 0.73 | Activity (MCF7 [4]): Active; Activity (MCF7 [5]): Active; Activity (MCF7 [6]): 2.2%; Activity [7]: Active; Activity (MCF7 [8]): 10.2%; viability at 0.1 µM (MCF7 [9]): 61.4%; viability at 0.05 µM (MCF7 [10]): 83.2%; Activity (MCF7 [11]): Dose-dependent effect; Activity (MCF7 [12]): 5.6%; Activity [13]: Active; Activity [14]: Dose-dependent effect; Activity (MCF7 [15]): 7.8%; Activity (MCF7 [16]): Active; Activity (MCF7 [17]): 0.9%; Activity (MCF7 [18]): 28.6% |
| COc1ccc(-c2nn(-c3ccccc3)cc2C(=O)NCc2cn(Cc3ccc(C(F)(F)F)cc3)nn2)cc1 | > 100 | > 100 | 6.2 |  |
| O=C(NCc1cn(Cc2ccc(F)cc2)nn1)c1cn(-c2ccccc2)nc1-c1ccc(F)cc1 | 55.3 | 14.3 | 1.2 |  |
| O=C(NCc1cn(Cc2ccc(F)cc2)nn1)c1cn(-c2ccccc2)nc1-c1ccc(Cl)cc1 | 0.57 | 1.99 | 2.8 |  |
| O=C(NCc1cn(Cc2ccc(F)cc2)nn1)c1cn(-c2ccccc2)nc1-c1ccccc1 | 7 | 9.6 | 1.6 |  |
| COc1ccc(Cn2cc(CNC(=O)c3cn(-c4ccccc4)nc3-c3ccccc3)nn2)cc1OC | 12.6 | 8.2 | 10.8 |  |
| COc1cc(Cn2cc(CNC(=O)c3cn(-c4ccccc4)nc3-c3ccccc3)nn2)cc(OC)c1 | 2.4 | 0.19 | 12.2 |  |
| COC(=O)Nc1nc2cc(C(=O)c3cccs3)ccc2[nH]1 [NOCODAZOLE] | 0.94 | 0.95 | 0.81 | Activity (MCF7 [6]): 1.6%; viability at 0.1 µM (MCF7 [9]): 70.5%; Activity (MCF7 [11]): Dose-dependent effect; Activity (MCF7 [15]): 7.6%; Activity (MCF7 [18]): 20.3% |
| COc1cc(Cn2cc(CNC(=O)c3cn(-c4ccccc4)nc3-c3ccc(Cl)cc3)nn2)cc(OC)c1OC | 2.5 | 3.5 | 0.1 |  |
| COc1cc(Cn2cc(CNC(=O)c3cn(-c4ccccc4)nc3-c3ccccc3)nn2)cc(OC)c1OC | > 100 | 1 | > 100 |  |
| O=C(NCc1cn(Cc2ccc(C(F)(F)F)cc2)nn1)c1cn(-c2ccccc2)nc1-c1ccc(Cl)cc1 | 4.9 | 1.1 | 1.9 |  |
| COc1ccc(Cn2cc(CNC(=O)c3cn(-c4ccccc4)nc3-c3ccc(Cl)cc3)nn2)cc1 | 8 | 0.29 | 1.4 |  |
| O=C(NCc1cn(Cc2ccc(C(F)(F)F)cc2)nn1)c1cn(-c2ccccc2)nc1-c1ccc(F)cc1 | 0.81 | 0.76 | 0.25 |  |
| COc1ccc(Cn2cc(CNC(=O)c3cn(-c4ccccc4)nc3-c3ccc(Cl)cc3)nn2)cc1OC | > 100 | 9.4 | 0.2 |  |
| COc1ccc(Cn2cc(CNC(=O)c3cn(-c4ccccc4)nc3-c3ccc(F)cc3)nn2)cc1 | 0.65 | 3.7 | 0.87 |  |
| COc1ccc(Cn2cc(CNC(=O)c3cn(-c4ccccc4)nc3-c3ccccc3)nn2)cc1 | > 100 | 10.2 | 6.9 |  |
| COc1cc(Cn2cc(CNC(=O)c3cn(-c4ccccc4)nc3-c3ccc(F)cc3)nn2)cc(OC)c1 | 2.5 | 0.19 | 0.36 |  |
| O=C(NCc1cn(Cc2ccc(Cl)cc2)nn1)c1cn(-c2ccccc2)nc1-c1ccc(F)cc1 | 0.13 | 0.28 | 0.21 | Activity (MCF7 [4]): Active; Activity (MCF7 [5]): Active; Activity (MCF7 [6]): 2%; Activity [7]: Active; Activity (MCF7 [8]): 10.3%; viability at 0.1 µM (MCF7 [9]): 69.3%; viability at 0.05 µM (MCF7 [10]): 83.8%; Activity (MCF7 [11]): Dose-dependent effect; Activity (MCF7 [12]): 5.2%; Activity [13]: Active; Activity [14]: Dose-dependent effect; Activity (MCF7 [15]): 8.2%; Activity (MCF7 [16]): Active; Activity (MCF7 [17]): 0.7%; Activity (MCF7 [18]): 20.5% |
| COc1ccc(-c2nn(-c3ccccc3)cc2C(=O)NCc2cn(Cc3ccc(OC)c(OC)c3)nn2)cc1 | > 100 | 16.3 | 0.8 |  |
| COc1ccc(-c2nn(-c3ccccc3)cc2C(=O)NCc2cn(Cc3cc(OC)cc(OC)c3)nn2)cc1 | 0.7 | 5.8 | 12.4 |  |
| COc1cc(Cn2cc(CNC(=O)c3cn(-c4ccccc4)nc3-c3ccc(F)cc3)nn2)cc(OC)c1OC | 4.3 | 5.2 | 2.1 |  |
